Results from different studies.
HSP90B1: Endoplasmin (HSP90B1, Canis lupus familiaris, UniProt P41148)
SMARCA2 bromodomain: SWI/SNF-related matrix-associated actin-dependent regulator of chromatin subfamily A member 2, bromodomain (SMARCA2, Homo sapiens, UniProt P51531)
MTOR: Serine/threonine-protein kinase mTOR (MTOR, Homo sapiens, UniProt P42345)
LYZ: Lysozyme C (LYZ, Gallus gallus, UniProt P00698)

NC(=O)c1ccc(-c2nc(-c3ccc4c(c3)OCO4)c(-c3ccccn3)[nH]2)cc1  Kd (Epidermal growth factor receptor (EGFR, Homo sapiens, UniProt P00533); binding): > 10 µM
COC(=O)c1c(O)cc(O)c(Cl)c1CCC(=O)Nc1ccc(Br)cc1  Kd (HSP90B1; ligand displacement; FP): 1.5 µM
Cc1ncsc1-c1ccc(CNC(=O)[C@@H]2C[C@@H](O)CN2C(=O)[C@@H](NC(=O)C2(F)CC2)C(C)(C)C)c(OCCOc2ccc(CN3CCN(c4cc(-c5ccccc5O)nnc4N)CC3)cc2)c1  Kd (SMARCA2 bromodomain; binding; SPR): 1.8 µM
CC(=O)N[C@H]1[C@H](O[C@H]2[C@H](O)[C@@H](NC(C)=O)C(O)O[C@@H]2CO)O[C@H](CO)[C@@H](O[C@@H]2O[C@H](CO)[C@@H](O)[C@H](O)[C@H]2NC(C)=O)[C@@H]1O (some centres unmarked)  Kd (Chitotriosidase-1 (Homo sapiens, UniProt Q13231); binding): 3100 µM
c1cncc(-c2cccc(Nc3nccc(NC4CCCCC4)n3)c2)c1  Kd (Non-receptor tyrosine-protein kinase TYK2, JH1 (TYK2, Homo sapiens, UniProt P29597); binding; competition with immobilised ligand): 0.35 µM
Cc1ncsc1-c1ccc(CNC(=O)[C@@H]2C[C@H](O)CN2C(=O)[C@@H](NC(=O)C2(F)CC2)C(C)(C)C)c(OCCc2ccc(CN3CCN(c4cc(-c5ccccc5O)nnc4N)CC3)cc2)c1  Kd (SMARCA2 bromodomain; binding; SPR): 1.2 µM
Cc1cc2nc3c(=O)[nH]c(=O)nc-3n(C[C@H](O)[C@H](O)[C@H](O)COP(=O)(O)OP(=O)(O)OC[C@H]3O[C@@H](n4cnc5c(N)ncnc54)[C@H](O)[C@@H]3O)c2cc1C  Kd (DAZ-associated protein 1 (Homo sapiens, UniProt Q96EP5); binding; lysate): 0.007 µM
COC(=O)c1c(O)cc(O)c(Cl)c1CCC(=O)Nc1cccc(Cl)c1  Kd (HSP90B1; ligand displacement; FP): 6.42 µM
Cc1nc(NC(=O)N2CCC[C@H]2C(N)=O)sc1-c1ccnc(C(C)(C)C(F)(F)F)c1  Kd (MTOR; binding; competition with immobilised ligand): 0.645 µM
CCN(CC)CCCC(C)Nc1c2ccc(Cl)cc2nc2ccc(OC)cc12 (centres unmarked)  Kd (LYZ; binding; fluorescence): 4.7 µM
CCC(=O)N1CCC(C(=O)NCC(=O)N2CCN(c3nc(-c4cnc(N)nc4C(F)F)nc(N4CCOCC4)n3)CC2)CC1  Kd (MTOR; binding; competition with immobilised ligand): 0.033 µM
O=P(O)(O)O[C@H]1[C@H](O)[C@@H](OP(=O)(O)O)[C@H](OP(=O)(O)O)[C@@H](OP(=O)(O)O)[C@H]1O  Kd (PREX1 (Homo sapiens, UniProt Q8TCU6); binding; ITC): 0.44 µM
CC1(C)[C@@H]2CC[C@@]1(C)C(=O)C2  Kd (Camphor 5-monooxygenase (camC, Pseudomonas putida, UniProt P00183); binding; ITC): 1.2 µM
COC(=O)c1c(O)cc(O)c(Cl)c1CCC(=O)Nc1nncs1  Kd (HSP90B1; ligand displacement; FP): 1.54 µM
CC(=O)N[C@H]1[C@H](O[C@H]2[C@H](O)[C@@H](NC(C)=O)C(O)O[C@@H]2CO)O[C@H](CO)[C@@H](O[C@@H]2O[C@H](CO)[C@@H](O)[C@H](O)[C@H]2NC(C)=O)[C@@H]1O (some centres unmarked)  Kd (LYZ; binding; pH 7.4): 6.2 µM
COC(=O)c1c(O)cc(O)c(Cl)c1CCC(=O)Nc1ccccn1  Kd (HSP90B1; ligand displacement; FP): 0.82 µM
C=CC(=O)N1CCC(C(=O)N(C)CC(=O)N2CCN(c3nc(-c4cnc(N)nc4C(F)F)nc(N4CCOCC4)n3)CC2)CC1  Kd (MTOR; binding; competition with immobilised ligand): 0.026 µM
